This passage reports activity change, negative = cytotoxicity results from PubChem BioAssay AID588830 (Broad Institute, 2011).

Activity calls are given as the source filed them.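 The calls were made as follows: active = fitted IC50 for falling signal at or below ten times the top tested dose; inconclusive = flat fit with 30 to 70% signal loss, or poor fit; inactive = the rest.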

One experiment is described as follows: ATP-based viability of SR-BI CHO cells – cell-based, CellTiter-Glo luminescence, 3 h, dry powder, cytotoxicity control for SR-BI HDL uptake inhibitor project, dose response (AID 588830). To be noted: ldlA[mSR-BI] CHO cells viability, CellTiter-Glo ATP, 3 h; at 30 µM (top of the series). A digest of the protocol: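 Material: ldlA[mSR-BI] cells, scavenger receptor B1-expressing line; Buffer or medium: PSG and 10% FCS in Ham's F12; Doses: 8-concentration series per compound, added by pin transfer; Timing: 3 h at 37 °C, then 10 min with reagent; Signal: luminescence of cellular ATP via Cell Titer Glo reagent.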
In general terms: Cellular ATP, detected with luciferase, serves as a proxy for viable cell number.
As to `C[C@H]1CN([C@@H](C)CO)C(=O)c2cc(NC(=O)Cc3cn(C)c4ccccc34)ccc2O[C@H]1CN(C)S(=O)(=O)c1ccc(F)cc1`, the activity change, negative = cytotoxicity is -1.92% (inactive).

The same experiment, now with this note: ldlA[mSR-BI] CHO cells viability, CellTiter-Glo ATP, 3 h; at 35 µM (top of the series).
With `O=C(Nc1ccccc1)c1ccccc1NS(=O)(=O)c1ccc(Cl)cc1`, the activity change, negative = cytotoxicity was -7.39% (inactive).
For the compound `O=C(Nc1cc(C(F)(F)F)ccc1Cl)c1ccccc1NS(=O)(=O)c1ccc(Cl)cc1`, the activity change, negative = cytotoxicity is -7.07% (inactive).
As for `CC(C)(C)NC(=O)N1CCN(c2ncccc2C(F)(F)F)CC1`, the activity change, negative = cytotoxicity is -3.5% (inactive).
For the compound `COC(=O)c1cn(C(=O)c2cccc3ccccc23)c2ccccc12`, the activity change, negative = cytotoxicity was -13.3% (inactive).
With `C[C@H](CO)N1C[C@H](C)[C@H](CN(C)S(=O)(=O)c2ccc(F)cc2)Oc2ccc(NC(=O)CCC(F)(F)F)cc2C1=O`, the activity change, negative = cytotoxicity is -1.99% (inactive).
In the case of `CC(OC(=O)c1cccc(NS(C)(=O)=O)c1)C(=O)Nc1ccc(N2CCOCC2)cc1` (stereo not given), the activity change, negative = cytotoxicity is -7.82% (inactive).
As to `C[C@@H]1CN([C@H](C)CO)C(=O)c2cc(NC(=O)Cc3cn(C)c4ccccc34)ccc2O[C@H]1CN(C)S(=O)(=O)c1ccc(Cl)cc1`, the activity change, negative = cytotoxicity was -0.219% (inactive).
With `CCc1sc(N2C(=O)C3C4CCC(C4=C(C)C)C3C2=O)nc1-c1ccccc1` (stereo not given), the activity change, negative = cytotoxicity is -2.48% (inactive).
Take `Cc1ccccc1NC(=O)NCC1CCN(c2ccc(S(=O)(=O)N3CCOCC3)cc2)CC1`: the activity change, negative = cytotoxicity was -8.7% (inactive).
In the case of `C[C@@H]1CN([C@H](C)CO)C(=O)c2cc(NC(=O)Cc3cn(C)c4ccccc34)ccc2O[C@H]1CN(C)S(C)(=O)=O`, the activity change, negative = cytotoxicity was 3.58% (inactive).
Consider `O=C(Nc1ccc(-c2nc3cc(NC(=O)c4ccc(NC(=O)c5cccc6ccccc56)cc4)ccc3[nH]2)cc1)c1ccc(NC(=O)c2cccc3ccccc23)cc1`, for which the activity change, negative = cytotoxicity was 2.1% (inactive).
Take `CCC(=O)N1CCc2cc(-c3csc(NC(=O)c4ccco4)n3)ccc21`: the activity change, negative = cytotoxicity is -8.77% (inactive).
With `Cc1cc(C)c2c(c1)NC(c1cc3c(cc1Br)OCO3)C1CC=CC21` (stereo not given), the activity change, negative = cytotoxicity is -9.46% (inactive).
Take `C[C@H]1CN([C@@H](C)CO)C(=O)c2cc(NC(=O)Nc3ccccc3)ccc2O[C@@H]1CN(C)Cc1ccc(Cl)c(Cl)c1`: the activity change, negative = cytotoxicity was -3.67% (inactive).
Same read-out and setting: the value for `O=C(Nc1cccc(NC(=O)c2cc([N+](=O)[O-])ccc2Cl)n1)c1cc([N+](=O)[O-])ccc1Cl` was -7.2% (inactive); that for `CC(C)NC(=O)Nc1cccc2c1O[C@H](CN(C)Cc1ccc(Cl)c(Cl)c1)[C@@H](C)CN([C@@H](C)CO)C2=O` was 3.31% (inactive); that for `CCn1c(COc2c(C)cccc2C)nnc1SCC(=O)N1CCN(c2ccccc2)CC1` was -9.72% (inactive).
Same read-out and setting: the value for `CNC[C@@H]1Oc2ccc(NC(=O)Cc3cn(C)c4ccccc34)cc2C(=O)N([C@H](C)CO)C[C@H]1C` was -4.04% (inactive); that for `C[C@@H]1CN([C@H](C)CO)C(=O)c2cc(NC(=O)Cc3cn(C)c4ccccc34)ccc2O[C@H]1CN(C)C(=O)Nc1ccc(F)cc1` was 4.57% (inactive); that for `CCc1cc2cc3c(cc2nc1SCC(=O)OC(C)C)OCO3` was -2% (inactive).
`Nc1ccc(C(=O)Nc2ccc(-c3nc4ccc(NC(=O)c5ccc(N)cc5)cc4[nH]3)cc2)cc1`: the activity change, negative = cytotoxicity was 7.17% (inactive).
Regarding `COc1ccc(OC)c(CCNC(=O)c2ccc3c(c2)N(Cc2ccc(F)cc2)CCS3)c1`, the activity change, negative = cytotoxicity was -5.33% (inactive).
On the same count and under the same terms, the value for `CCOC(=O)N1CCC(NC(=O)c2ccc3c(c2)N(Cc2ccc(F)cc2)CCS3)CC1` was -4.76% (inactive); that for `O=C(Nc1cc(Cl)ccc1Cl)c1cc(Br)ccc1NS(=O)(=O)c1ccc(Cl)c([N+](=O)[O-])c1` was -11.2% (inactive).
